From PubChem
AI-2 QS mod – modulates the Vibrio harveyi AI-2 quorum sensing system | Vibrio harveyi JMH597 AI-2 luminescence/OD600 ratio, 9 h; hits give low values; strain lacks LuxN and CqsS sensors; 0 = neutral-control median | activity change, % at 7.5 µM | 300,000 compounds, 0.4% hits; in the data active means activity change below about -75%, passing the limit was not always enough;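 further: luminescence divided by OD600 gain over 9 h not by final OD600 alone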
Wee1 degr inh – inhibitors of human Wee1 degradation | HeLa Luc-Wee1K328M stability, luciferase luminescence; 100% = proteasome inhibitor MG132 effect | P30291 | 220,000 compounds, 1.2% hits | AID 1321 | reporter increase, % at 5 µM;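 active means activation above the mean of all tested compounds plus 3 SD, set per screening run, cut at about 8.8% in these data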;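 further: cells exposed to compound for 20 h before luminescence read; 0% = DMSO alone and 100% = MG132 at 30 µM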
RanGTP-Impb inh – disruptors of Ran-importin-beta complex formation – biochemical, FRET, CFP-Ran, YFP-importin-beta, homogeneous, primary screen; cell-free CFP-Ran/YFP-importin-beta FRET ratio; inhibition, % (test concentration not listed); 300,000 compounds, 1.1% hits;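 active means more than half of the replicate wells show a fall in the fluorescence ratio signal beyond about 16%, limit read from the data, passing the limit was not always enough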;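 further: 0% = DMSO wells and 100% = Ran loaded with GDP instead of GTP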
Runt-SMMHC FRET – inhibitors of human RUNX1 Runt domain binding to CBFb-SMMHC | 220,000 compounds, 0.74% hits | AID 1434 | inhibition, % at 20 µM | Cerulean-Runt/Venus-CBFb-SMMHC FRET ratio 530/480, 1 h;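 active means mean inhibition across duplicate retests at 20 µM reaching about 50%, limit read from the data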;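 further: 0% = DMSO wells and 100% = wells with excess untagged CBFb-SMMHC; inhibitors lower the FRET ratio by blocking Runt binding to CBFb-SMMHC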
Runt-CBFb FRET – blocks binding of human RUNX1 Runt domain to CBFb; AID 1496; Q01196+Q13951; Cerulean-Runt/Venus-CBFb FRET ratio 530/480, 1 h; 220,000 compounds, 0.46% hits; inhibition, % at 20 µM;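 active means inhibition over about 50% at 20 µM in the single-dose screen, limit read from the data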;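 further: 0% = DMSO wells and 100% = excess unlabeled CBFb competitor control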
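Assay system: Cerulean-tagged RUNX1 Runt domain (FRET donor) fusion protein / Amount: 100 nM each of Venus-CBFb and Cerulean-Runt domain / Medium: Tris buffer pH 7.5 with salts and BSA / Also added: Venus-CBFb 100 nM / Schedule: 1 h complex formation plus 1 h compound treatment, room temperature / Signal: FRET fluorescence / Read-out: loss of energy transfer signal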
KLK7 zymogen act – activators of human kallikrein-7 zymogen; P49862; purified proKLK7, EDANS-DABCYL substrate fluorescence; 100% is mature enzyme control, 0% vehicle; activation, % at 7 µM; 370,000 compounds, 0.9% hits; AID 652039;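 active means activation above the mean of all tested compounds plus 3 SD, computed per campaign excluding outliers beyond control limits, cut at about 13% in these data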
Target sequence (P49862 whole entry, looked up): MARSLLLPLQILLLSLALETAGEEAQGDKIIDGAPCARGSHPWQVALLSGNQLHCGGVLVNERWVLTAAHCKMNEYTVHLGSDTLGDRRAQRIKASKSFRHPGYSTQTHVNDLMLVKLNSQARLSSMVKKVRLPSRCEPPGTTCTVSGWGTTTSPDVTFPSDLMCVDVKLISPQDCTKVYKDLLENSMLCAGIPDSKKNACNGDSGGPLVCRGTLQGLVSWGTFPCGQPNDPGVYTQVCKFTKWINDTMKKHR
KLK7 act conf – confirmation of human kallikrein-7 zymogen activators; activation, % at 7 µM; 3,200 compounds, 68% hits; purified proKLK7, EDANS-DABCYL substrate fluorescence; scaled: vehicle 0, mature enzyme 100; shares compounds with KLK7 zymogen act;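 active means activation, as change over the incubation, above the mean of all tested compounds plus 3 SD, cut at about 13% in these data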
EDANS-DABCYL int – counter-screen for kallikrein-7 activators: EDANS-DABCYL optical interference; shares compounds with KLK7 zymogen act; EDANS-DABCYL substrate fluorescence interference, no enzyme, 4 h; solvent 0%, active enzyme control 100%; activation, % at 7 µM; 3,200 compounds, 80% hits;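 active means activation above the all-compound mean plus 3 SD, ignoring values outside control-based bounds, cut at about 4.8% in these data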;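 further: value is the 4 h activation minus the activation read at time zero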
EDANS interf – optically interferes with EDANS-DABCYL fluorescence, kallikrein-7 activator counter-screen. EC50, µM. EDANS-DABCYL peptide fluorescence interference, no enzyme. shares compounds with KLK7 zymogen act. 250 compounds, 20% hits;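 active means compounds that raise the fluorescence signal in this interference counterscreen, with EC50 at or below 10 µM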;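 further: intact quenched peptide substrate alone read at 355 nm excitation and 520 nm emission; signal is fluorescence gain from T0 to T4 after four hours at room temperature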
* hit, by the source's call; i = inactive; u = inconclusive; x = no result given. The list is not random: actives were taken first. Their share in the collection is about 2.9%.

SMILES	AI-2 QS mod	Wee1 degr inh	RanGTP-Impb inh	Runt-SMMHC FRET	Runt-CBFb FRET	KLK7 zymogen act	KLK7 act conf	EDANS-DABCYL int	others
COc1ccc(-c2c(C#N)c(N)nc3c2CCCC3)cc1OC	19	-3	-2	x	x	0	x	x
O=c1c2cc(N3CCOCC3)ccc2[nH]c(=S)n1CCCN1CCCC1	0	-2	-4	-22	-1	114*	25*	27*
C=CCNC(=S)NNc1nc(N2CCCC2)nc(N2CCCC2)n1	0	x	-1	x	x	-1	x	x
CC(C)C(C(=O)NCc1ccccc1)N1CCN(CCN2CCOCC2)CC1 (configuration not stated)	x	x	x	x	x	1	x	x
O=C(NCCc1ccccc1)c1coc(=O)c(Br)c1	-59	x	u	x	x	14*	32*	26*	EDANS interf=i
COc1ccc(Oc2nc(OC)cc(OC)n2)cc1	20	-1	3	-5	2	0	x	x
O=C(NCCO)Nc1ccc2nsnc2c1	-9	-1	u	7	9	22*	40*	41*
COc1cc2c(cc1OC)CN(CCC(=O)c1ccc(Br)cc1)CC2	13	0	-4	19	23	14*	7	7.8*
O=c1c2ccccc2nc(/C=C/c2ccc3c(c2)OCO3)n1CCCO	x	5	x	2	0	x	x	x
C[C@]12c3[nH]c4cc(-c5ccco5)ccc4c3CCN1C(=O)[C@@H](CC(=O)NCc1ccco1)C[C@@H]2C(=O)N1CCOCC1	x	x	x	x	x	75*	81*	75*
CC(C)Oc1ccccc1C1NC(=O)CCC1[N+](=O)[O-] (configuration not stated)	20	x	4	x	x	0	x	x
O=C(Oc1ccc2ccc(=O)oc2c1)C1CCCCC1	11	2	4	48	30	107*	337*	301*
CC(C(=O)O)N1c2cccc3cccc(c23)S1(=O)=O (configuration not stated)	24	x	5	x	x	22*	27*	28*
O=C1c2ccccc2NC(c2cccc(O)c2)N1c1ccccc1 (configuration not stated)	23	x	1	x	x	44*	12	15*
CCn1c2ccccc2c2cc(C=NNC(=O)c3cc(-c4ccc(OC)cc4)n[nH]3)ccc21	x	x	x	x	x	50*	-13	-32
COc1ccc(-c2cc(-c3ccccc3)nc3ncnn23)cc1	10	-4	2	2	-2	15*	-52	-76
C[C@H](O)[C@@H]1C(=O)N2CCc3c([nH]c4ccccc34)[C@@H]2C[C@@H]1N(C)C(=O)c1cc(Cl)cc(Cl)c1	x	x	x	x	x	47*	15*	12*	EDANS interf=>23
COc1ccc(N(CC(=O)Nc2ccc(C)cn2)S(=O)(=O)c2c(C)noc2C)cc1	11	-1	3	-2	0	16*	1	0
COCCOC(=O)c1c(NC(=O)CN2CCc3ccccc32)sc(C(N)=O)c1C	17	-4	1	2	-1	0	x	x
Cc1cc(C)c2c(N)c(C(=O)Nc3c(C)n(C)n(-c4ccccc4)c3=O)sc2n1	2	x	-2	x	x	2	x	x
COc1ccc2c(c1)c[n+](C)c1c3cc(OC)c(OC)cc3ccc21	x	x	x	x	x	-2	x	x
CCCCOC1CC(c2ccc(OCc3ccc(OC)cc3)c(OC)c2)N(C)O1 (configuration not stated)	22	-1	-2	-5	-7	0	x	x
O=C(NCCc1c[nH]c2ccccc12)OCc1cn(Cc2cccc(C(F)(F)F)c2)nn1	x	x	x	x	x	1	x	x
O=C(CCCn1c(=O)[nH]c2cc(Cl)ccc2c1=O)NCCCN1CCN(c2ccc(F)cc2)CC1	18	2	2	-6	-3	1	x	x
N/C(=N\OC(=O)COc1ccc(Br)cc1)c1cccnc1	-36	6	-2	-6	2	0	x	x
SMILES	AI-2 QS mod	Wee1 degr inh	RanGTP-Impb inh	Runt-SMMHC FRET	Runt-CBFb FRET	KLK7 zymogen act	KLK7 act conf	EDANS-DABCYL int	others
COc1ccc2c(c1)c1nc3n(c(=O)c1n2CC(=O)Nc1ccccc1)CCCS3	21	x	2	x	x	0	x	x
O=C(COC(=O)c1cc(Cl)ccc1O)Nc1ccc2c(c1)OCCO2	x	x	x	x	x	19*	19*	16*
CCCN1CCc2c(sc(NC(=O)c3ccc(S(=O)(=O)N(C)c4ccccc4)cc3)c2C(=O)NC)C1	14	x	10	x	x	-12	x	x
CN=c1scc(-c2ccc(F)cc2)n1/N=C/c1ccc(O)c(O)c1	x	1	x	4	8	-6	x	x
CC(C)C[C@H](NC(=O)c1ccc(Cl)cc1Cl)C(=O)N1CCC[C@H]1C(=O)NCc1ccccc1	x	x	x	x	x	0	x	x
O=C(O)CCC(=O)NN1C(=O)c2ccccc2NC1c1ccco1 (configuration not stated)	11	0	-1	0	0	15*	49*	16*	EDANS interf=>69
COc1ccc(NC(=O)CSc2nc3c(cc2C#N)CN(C)CC3)cc1	18	x	-1	6	10	0	x	x
COC(=O)C1C(O)=C(C=Nc2cccc3ccccc23)C(=O)CC1(C)C (configuration not stated)	-41	2	5	8	1	34*	25*	23*
Cc1cc2nc(-c3cccc(Br)c3)c(Cc3ccccc3)n2c(C)c1Br	x	x	x	x	x	0	x	x
O=C(COC(=O)c1ccc(S(=O)(=O)N2CCCCC2)cc1)NCc1ccc(F)cc1	x	x	x	x	x	1	x	x
Cc1ccc(OCCC(=O)Nc2ccc(C)c(F)c2)cc1	-39	-1	0	-1	-1	0	x	x
CCCN1CCN(C(=S)Nc2ccc3nc(N4CCN(CC)CC4)cc(C)c3c2)CC1	15	-1	-2	3	3	20*	4	6.5*
CC1(C)CC(=O)C2=C(C1)N(CCN1CCOCC1)C1=C(C(=O)CC(C)(C)C1)C2c1cccc(Cl)c1	13	4	111*	-21	x	26*	2	8.1*
COc1cccc(CNC(=O)[C@H]2CCCN2C(=O)[C@H]2CCCN2C(=O)c2cccc(OC)c2)c1	x	x	x	x	x	1	x	x
O=C(O)c1ccc(-c2nc(-c3ccccc3)c(-c3ccccc3)[nH]2)cc1	17	0	-1	-1	-4	46*	79*	81*
CCOC(=S)SCC(=O)N1CCc2ccccc2C1C1C(=O)CC(C)(C)CC1=O (configuration not stated)	10	1	3	2	1	0	x	x
COc1ccc(C2Nc3ccccc3C(=O)N2NS(C)(=O)=O)cc1OC (configuration not stated)	22	6	1	10	3	59*	22*	13*	EDANS interf=i
